In ChEMBL document CHEMBL4270656, “Synthesis and evaluation of 2-substituted 4(3H)-quinazolinone thioether derivatives as monoamine oxidase inhibitors” (Bioorg Med Chem, 2018):

Key:
[1] = molecular target: T1, Amine oxidase [flavin-containing] A (Homo sapiens, UniProt P21397); assay: Inhibition of recombinant human MAO-A at 100 uM using kynuramine as substrate after 20 mins by fluorescence spectrophotometric analysis
T1 sequence (P21397 whole entry): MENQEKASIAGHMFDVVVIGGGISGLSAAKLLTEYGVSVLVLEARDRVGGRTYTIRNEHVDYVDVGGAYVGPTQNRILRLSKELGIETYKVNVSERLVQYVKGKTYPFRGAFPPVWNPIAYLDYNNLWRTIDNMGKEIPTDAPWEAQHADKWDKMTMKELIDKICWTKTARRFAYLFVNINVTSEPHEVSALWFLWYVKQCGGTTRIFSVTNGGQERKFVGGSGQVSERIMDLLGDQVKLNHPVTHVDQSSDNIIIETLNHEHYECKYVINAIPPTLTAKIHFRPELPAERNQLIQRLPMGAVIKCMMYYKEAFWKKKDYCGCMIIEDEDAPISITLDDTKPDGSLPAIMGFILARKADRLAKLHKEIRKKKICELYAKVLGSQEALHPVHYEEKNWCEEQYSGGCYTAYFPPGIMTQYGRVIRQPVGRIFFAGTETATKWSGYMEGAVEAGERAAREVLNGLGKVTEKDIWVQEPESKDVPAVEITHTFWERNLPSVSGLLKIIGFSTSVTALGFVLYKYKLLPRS
How it was run: (§1)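 Recombinant human enzyme from insect-cell microsomes, MAO-A 0.0075 or MAO-B 0.015 mg protein/mL, in 100 mM potassium phosphate pH 7.4 made isotonic with KCl. Kynuramine 50 µM, inhibitor up to 100 µM, DMSO 4% final. 20 min at 37 °C, stopped with 2 N NaOH. 4-Hydroxyquinoline read by fluorescence (ex 310/em 400 nm) against a calibration curve.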

[2] = molecular target: T2, Amine oxidase [flavin-containing] B (Homo sapiens, UniProt P27338); assay: Inhibition of recombinant human MAO-B using kynuramine as substrate after 20 mins by fluorescence spectrophotometric analysis
T2 sequence (P27338 whole entry): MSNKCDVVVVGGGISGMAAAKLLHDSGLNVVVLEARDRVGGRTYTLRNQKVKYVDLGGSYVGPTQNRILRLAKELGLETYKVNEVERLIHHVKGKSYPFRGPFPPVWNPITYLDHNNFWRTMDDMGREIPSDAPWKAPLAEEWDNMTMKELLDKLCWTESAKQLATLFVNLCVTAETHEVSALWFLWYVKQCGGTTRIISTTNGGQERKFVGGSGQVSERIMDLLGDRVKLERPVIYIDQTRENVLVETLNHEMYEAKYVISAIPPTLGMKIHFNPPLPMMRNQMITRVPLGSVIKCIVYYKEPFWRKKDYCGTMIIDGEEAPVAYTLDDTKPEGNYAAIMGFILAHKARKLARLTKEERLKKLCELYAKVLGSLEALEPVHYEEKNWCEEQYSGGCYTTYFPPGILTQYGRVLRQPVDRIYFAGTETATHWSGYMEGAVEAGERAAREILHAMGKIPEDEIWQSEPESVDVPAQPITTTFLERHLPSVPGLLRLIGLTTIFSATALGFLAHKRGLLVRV

Homo sapiens = organism: Homo sapiens; assay: Selectivity index, ratio of IC50 for recombinant human MAO-A by IC50 for recombinant human MAO-B
How it was run: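 IC50 values for MAO-A and MAO-B taken from kynuramine fluorescence assays (0.003–100 µM inhibitor, 20 min at 37 °C) and fitted by one-site competition. Triplicate means. Index is IC50(MAO-A)/IC50(MAO-B).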

[3] = molecular target: T2, Amine oxidase [flavin-containing] B; assay: Inhibition of recombinant human MAO-B at 100 uM using kynuramine as substrate after 20 mins by fluorescence spectrophotometric analysis; how it was run: as §1
[4] = molecular target: T2, Amine oxidase [flavin-containing] B; assay: Competitive inhibition of recombinant human MAO-B using kynuramine as substrate after 20 mins by Lineweaver-Burk plot analysis
How it was run: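 Human MAO-B (insect-cell microsome, 0.015 mg/mL final) in 100 mM potassium phosphate pH 7.4 made isotonic with KCl. Six Lineweaver-Burk plots: one without inhibitor and five at 1/4, 1/2, 3/4, 1 and 1 1/4 × IC50. Kynuramine 15–250 µM, eight levels per plot. 20 min at 37 °C, NaOH stop, 4-hydroxyquinoline fluorescence. Ki taken from slopes plotted against inhibitor concentration.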

[5] = molecular target: T2, Amine oxidase [flavin-containing] B; assay: Reversible inhibition of recombinant human MAO-B using kynuramine as substrate assessed as recovery of enzyme activity at 4 times IC50 preincubated for 15 mins followed by dialysis for 24 hrs and subsequent addition of substrate measured after 20 mins by fluorescence spectrophotometric analysis relative to control; design: scale not given: the % may be the effect or the level left
How it was run: (§2)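 Pre-incubated 15 min at 37 °C, then dialysed 24 h at 4 °C (10 kDa cut-off) with buffer changes at 3 and 7 h. Diluted twofold with kynuramine (50 µM final), run 20 min at 37 °C, read by fluorescence. Triplicate; activity relative to inhibitor-free dialysed control.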

[6] = molecular target: T2, Amine oxidase [flavin-containing] B; assay: Inhibition of recombinant human MAO-B using kynuramine as substrate assessed as enzyme activity recovered after 20 mins by fluorescence spectrophotometric analysis; design: scale not given: the % may be the effect or the level left; how it was run: as §2

Row | inhibition (INH) [1] | IC50 [2] [nM] | Ratio IC50 (Homo sapiens) | inhibition (INH) [3] | Ki [4] [nM] | Activity [5] [%] | Activity [6] [%] | SMILES
1 | Not Active | 31800 | > 3.1 | – | – | – | – | O=C(CSc1nc(O)c2ccccc2n1)c1ccccc1
2 | Not Active | 5990 | > 17 | – | – | – | – | O=c1[nH]c(SCCCc2ccccc2)nc2ccccc12
3 | Not Active | 566 | > 177 | – | – | – | – | O=c1[nH]c(SCc2ccc(F)cc2)nc2ccccc12
4 | Not Active | – | – | Not Active | – | – | – | O=c1[nH]c(SCc2ccc(I)cc2)nc2ccccc12
5 | Not Active | 142 | > 704 | – | 68 | 108 | 46 | O=c1[nH]c(SCc2cccc(I)c2)nc2ccccc12
6 | Not Active | 700 | > 143 | – | – | – | – | O=c1[nH]c(SCc2ccc(C(F)(F)F)cc2)nc2ccccc12
7 | Not Active | 208 | > 481 | – | – | – | – | O=c1[nH]c(SCc2cccc(Br)c2)nc2ccccc12
8 | Not Active | 1240 | > 81 | – | – | – | – | Oc1nc(SCCOc2ccccc2)nc2ccccc12
9 | Not Active | – | – | Not Active | – | – | – | O=c1[nH]c(SCc2ccncc2)nc2ccccc12
10 | Not Active | 2500 | > 40 | – | – | – | – | Oc1nc(SCc2cccc(F)c2)nc2ccccc12
11 | Not Active | 482 | > 207 | – | – | – | – | Oc1nc(SCc2ccc(Cl)cc2)nc2ccccc12
12 | Not Active | 230 | > 435 | – | – | – | – | Oc1nc(SCc2cccc(Cl)c2)nc2ccccc12
13 | Not Active | 3030 | > 33 | – | – | – | – | O=c1[nH]c(SCc2ccccc2)nc2ccccc12
14 | Not Active | 779 | > 128 | – | – | – | – | O=c1[nH]c(SCc2ccc(Br)cc2)nc2ccccc12
